High-throughput results as filed in PubChem.
Compounds with a hit are over-represented: about 3.2% of the library has one in this group of screens.
Cneo AK release – Cryptococcus neoformans lysis via adenylate kinase release | C. neoformans lysis, adenylate kinase release luminescence, 4 h; normalised: neutral wells 0, clomiphene wells 100 | lysis activity, % at 15 µM | actives 0.2% (n = 360,000);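 active = mean lysis activity across replicates of at least 80%, whatever share of replicates individually reach that level; inactive = mean lysis activity below 80%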
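Assay system: Cryptococcus neoformans yeast cells / Dosing: single-point compound dose / Timing: 4 h at 37 °C static, read 1 h later / Measured by: luminescence of released adenylate kinase using an AK detection reagent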
AF4-AF9 inh – inhibitors of human MLL-AF4/AF9 interaction; P42568; AlphaScreen, biotin-AF4 peptide binding to FLAG-AF9; inhibition, % at 10 µM; actives 0.47% (n = 350,000); AID 651704;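 active = every replicate reaching a set inhibition limit, whatever the replicate mean, cut at about 25% in these data; inconclusive = mean inhibition reaches that limit but some replicates miss it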;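 also: 0% = plate neutral control median and 100% = total signal loss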
Target sequence (P42568 whole entry, looked up): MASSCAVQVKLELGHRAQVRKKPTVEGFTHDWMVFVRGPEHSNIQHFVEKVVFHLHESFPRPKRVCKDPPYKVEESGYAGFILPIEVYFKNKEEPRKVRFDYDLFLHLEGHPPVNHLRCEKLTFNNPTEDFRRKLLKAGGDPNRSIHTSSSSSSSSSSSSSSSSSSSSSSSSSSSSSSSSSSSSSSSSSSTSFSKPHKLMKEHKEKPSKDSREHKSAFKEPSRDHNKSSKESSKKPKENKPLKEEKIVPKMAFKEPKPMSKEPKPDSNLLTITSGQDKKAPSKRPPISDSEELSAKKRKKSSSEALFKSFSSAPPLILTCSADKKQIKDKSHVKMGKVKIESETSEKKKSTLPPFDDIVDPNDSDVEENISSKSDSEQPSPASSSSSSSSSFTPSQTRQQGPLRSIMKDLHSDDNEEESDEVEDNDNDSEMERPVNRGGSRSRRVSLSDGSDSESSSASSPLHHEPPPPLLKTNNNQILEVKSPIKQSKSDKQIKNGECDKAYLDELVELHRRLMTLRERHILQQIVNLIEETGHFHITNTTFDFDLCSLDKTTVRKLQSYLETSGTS
Ecoli rRNA inh – inhibits bacterial ribosomal RNA function over humanized ribosomes | GFP signal change (wild-type ribosome), % (no concentration beside the values) | E. coli WT GFP vs humanized-ribosome RFP mutants, fluorescence, 24 h; hits give low values; DMSO median 0, no signal -100 | actives 1.6% (n = 350,000) | AID 720706;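 active = significant combined selectivity score with lowered wild-type GFP, culture density cut under 30%, mutant RFP and density less affected; inactive = any of these conditions unmet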
PfHsp90 yeast 2 – inhibits growth of yeast expressing Plasmodium falciparum Hsp90. S. cerevisiae expressing PfHsp90, BacTiter-Glo ATP, 48 h; yeast lacking PDR1 and PDR3 efflux regulators. inhibition, % at 9.4 µM. actives 0.32% (n = 310,000). AID 504621;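 active = every replicate shows inhibition above about 80%, whatever the replicate mean, limit read from the data; inconclusive = mean inhibition reaches the set limit but some replicate falls short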;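 also: 0% = DMSO neutral controls and 100% = 20 µM radicicol positive controls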
DENV2 CPE rescue – DENV2-induced cell death inhibition | DENV2-infected cells, cytopathic effect rescue, plate reader | CPE inhibition, % at 9.99 µM | actives 1.7% (n = 350,000); in the data active = CPE inhibition above about 20%, passing the limit was not always enough; inconclusive = no clear call, values can overlap the other calls; tested in BHK-21 cells;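 also: 0% = median of neutral control wells and 100% = median of positive control wells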
S100A4 MyoIIA – inhibitors of human S100A4 binding to myosin IIA peptide; P26447; S100A4/TAMRA-MyoIIA peptide fluorescence polarization; inhibition, % at 10.7 µM; actives 0.14% (n = 360,000);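 active = mean inhibition of at least 70% across replicates, with every replicate also reaching that level; inconclusive = mean inhibition reaches 70% but some replicates fall short; inactive = mean inhibition below 70%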
Target sequence (P26447 whole entry, looked up): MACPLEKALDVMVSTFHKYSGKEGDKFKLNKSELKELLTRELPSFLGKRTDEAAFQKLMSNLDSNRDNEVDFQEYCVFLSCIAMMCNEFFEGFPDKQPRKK
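Material: S100A4 monomer protein | Medium: HEPES pH 7.2 with CaCl2, KCl, NaCl, DTT, Triton | Reagent: Labelled myosin peptide probe, 5 nM | Doses: One dose per compound | Times: 5 min incubation before reading | Benchmarks: Neutral control DMSO, positive control TFP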
* hit, by the source's call.

Cc1cccc(Nc2nc(N)nc(N)c2N=O)c1 was read as Cneo AK release -1.1, AF4-AF9 inh 1.2, Ecoli rRNA inh 69.5, PfHsp90 yeast 2 2.4, DENV2 CPE rescue -0.5 and S100A4 MyoIIA -15.6.
Screening CCCNC(=O)C[C@H]1CC[C@H]2[C@@H](COC[C@H](O)CN2C(=O)Nc2ccccc2OC)O1 returned Cneo AK release 2.1, AF4-AF9 inh -0.4, Ecoli rRNA inh 4.1, DENV2 CPE rescue 20.9* and S100A4 MyoIIA -0.6.
For O=C(C[C@H]1C[C@@H]2c3cc(NC(=O)NC4CCCCC4)ccc3O[C@@H]2[C@@H](CO)O1)NCC(F)(F)F the results were Cneo AK release -1.0, AF4-AF9 inh -0.4, Ecoli rRNA inh 0.2, DENV2 CPE rescue -9.3 and S100A4 MyoIIA 12.7.
`C[C@H]1CN([C@@H](C)CO)C(=O)c2cc(NC(=O)CCN3CCOCC3)ccc2O[C@H]1CN(C)C(=O)NC1CCCCC1` gave Cneo AK release -1.0, AF4-AF9 inh -2.5, Ecoli rRNA inh 1.4, DENV2 CPE rescue 2.9 and S100A4 MyoIIA 0.2.
Screening CNC[C@@H]1Oc2ncc(C#CCC(C)C)cc2C(=O)N([C@H](C)CO)C[C@@H]1C returned AF4-AF9 inh 1.3, Ecoli rRNA inh 4.7, DENV2 CPE rescue -5.4 and S100A4 MyoIIA -29.1.
CCN(CC)CCN(C(=O)c1c(F)cccc1F)c1nc2cc(C)cc(C)c2s1 was read as AF4-AF9 inh 13.1, Ecoli rRNA inh -31.4*, PfHsp90 yeast 2 -1.6, DENV2 CPE rescue -4.5 and S100A4 MyoIIA 3.2.
C[C@@H]1CN([C@@H](C)CO)C(=O)c2cccc(NC(=O)C3CC3)c2O[C@@H]1CN(C)S(=O)(=O)c1cn(C)cn1 was read as Cneo AK release -3.1, AF4-AF9 inh -2.2, Ecoli rRNA inh 1.1, DENV2 CPE rescue 28.6* and S100A4 MyoIIA 4.0.
O=C(COc1ccc2ccc(=O)oc2c1)Nc1ccc(CCO)cc1 was read as Cneo AK release 2.5, AF4-AF9 inh 0.0, Ecoli rRNA inh 0.3, PfHsp90 yeast 2 -7.9, DENV2 CPE rescue 0.5 and S100A4 MyoIIA -4.0.
Screening Cc1noc(C)c1S(=O)(=O)N(C)C[C@@H]1OCCCC[C@@H](C)Oc2ccc(NC(=O)CCCN(C)C)cc2C(=O)N([C@H](C)CO)C[C@@H]1C returned Cneo AK release -0.6, AF4-AF9 inh -0.6, Ecoli rRNA inh -0.2, DENV2 CPE rescue -4.4 and S100A4 MyoIIA 7.9.
`C[C@H]1CN([C@@H](C)CO)C(=O)Cc2cc(NC(=O)Cn3cnnn3)ccc2O[C@H]1CN(C)Cc1ccc(Cl)c(Cl)c1` gave Cneo AK release -0.9, AF4-AF9 inh 1.7, Ecoli rRNA inh -10.9, DENV2 CPE rescue 1.2 and S100A4 MyoIIA -0.8.
For Cc1noc(C)c1S(=O)(=O)Nc1ccc2c(c1)C(=O)N([C@@H](C)CO)C[C@H](C)[C@@H](CN(C)Cc1ccc(C(=O)O)cc1)OCCCC[C@H](C)O2 the results were Cneo AK release -3.6, AF4-AF9 inh -10.8, Ecoli rRNA inh 0.5, DENV2 CPE rescue 34.3* and S100A4 MyoIIA 5.5.
C=CC(=C)CC(NC)c1ccccc1 (configuration not stated) was read as Cneo AK release 3.4, AF4-AF9 inh 27.7*, Ecoli rRNA inh 21.5, DENV2 CPE rescue 0.4 and S100A4 MyoIIA -29.5.
`O=C(C[C@@H]1CC[C@H]2[C@@H](COC[C@H](O)CN2C(=O)Nc2ccc(Cl)cc2)O1)NCc1ccncn1` gave Cneo AK release -3.7, AF4-AF9 inh 0.4, Ecoli rRNA inh -5.5, DENV2 CPE rescue 3.0 and S100A4 MyoIIA -1.0.
CCCNC(=O)C[C@@H]1CC[C@H]2[C@@H](COc3ccc(NC(=O)c4cccc(OC)c4)cc3C(=O)N2C)O1 was read as Cneo AK release -7.6, AF4-AF9 inh -1.2, Ecoli rRNA inh 0.2, DENV2 CPE rescue 46.0* and S100A4 MyoIIA -2.7.
Screening Cc1ccc(-c2c[n+](Cc3ccc(Cl)cc3)c3n2CCC3)cc1 returned AF4-AF9 inh -0.8, PfHsp90 yeast 2 -26.4, DENV2 CPE rescue -4.8 and S100A4 MyoIIA -9.5.
CSCC(=O)N1CCCC(N2CCN(c3ccc(F)cc3)CC2)C1 (configuration not stated) was read as Cneo AK release 1.9, AF4-AF9 inh -2.4, Ecoli rRNA inh -0.1, PfHsp90 yeast 2 25.2, DENV2 CPE rescue 5.5 and S100A4 MyoIIA 1.6.
`CC1=NNC(=O)/C1=C\c1cn(-c2ccccc2)nc1-c1cccs1` gave AF4-AF9 inh -1.1, Ecoli rRNA inh 11.1, PfHsp90 yeast 2 110.1* and S100A4 MyoIIA -4.2.
For COC(=O)c1cc(S(=O)(=O)N(C)C2CCCCC2)oc1C the results were Cneo AK release 0.0, AF4-AF9 inh 1.7, Ecoli rRNA inh -26.6*, DENV2 CPE rescue 19.5 and S100A4 MyoIIA -4.3.
`CC(O)[C@H]1CN=C(N)N1CC(C)(C)C` (some centres not stated) gave Cneo AK release -4.5, AF4-AF9 inh -1.7, Ecoli rRNA inh 1.1, PfHsp90 yeast 2 -28.0, DENV2 CPE rescue -0.9 and S100A4 MyoIIA 3.0.
Cc1ccc(S(=O)(=O)N(C)C[C@@H]2Oc3ccc(NC(=O)NC4CCCCC4)cc3CC(=O)N([C@@H](C)CO)C[C@H]2C)cc1 was read as Cneo AK release 50.4, AF4-AF9 inh 0.6, Ecoli rRNA inh -5.4, DENV2 CPE rescue 5.7 and S100A4 MyoIIA 10.4.
`COc1ccc(S(=O)(=O)Cc2ccc(C(=O)N3CCN(c4cc(Cl)ccc4C)CC3)o2)cc1` gave Cneo AK release 1.1, AF4-AF9 inh -3.1, Ecoli rRNA inh -17.4*, PfHsp90 yeast 2 5.0, DENV2 CPE rescue 19.4 and S100A4 MyoIIA 0.5.
Cc1cccc(OC(C)C(=O)Nc2nc(-c3ccncc3)cs2)c1 (configuration not stated) was read as Cneo AK release 0.7, AF4-AF9 inh -2.1, Ecoli rRNA inh 2.0, PfHsp90 yeast 2 -10.9, DENV2 CPE rescue 105.6* and S100A4 MyoIIA 1.7.
For Cc1oc2c(CN3CCCC3)c(O)ccc2c(=O)c1-c1ccc(Br)cc1 the results were Cneo AK release -2.1, AF4-AF9 inh 2.5, Ecoli rRNA inh -28.5*, PfHsp90 yeast 2 3.7, DENV2 CPE rescue 2.3 and S100A4 MyoIIA 0.4.
For C[C@H](CO)N1C[C@H](C)[C@H](CN(C)C(=O)Nc2ccc(F)cc2)OCCCC[C@H](C)Oc2ccc(NS(=O)(=O)c3cn(C)cn3)cc2C1=O the results were Cneo AK release -2.3, AF4-AF9 inh 5.7, Ecoli rRNA inh -2.0, DENV2 CPE rescue -1.5 and S100A4 MyoIIA -2.2.
CC(C)(C)Nc1nc2nonc2nc1NC(C)(C)C was read as Cneo AK release 0.4, AF4-AF9 inh -3.0, Ecoli rRNA inh -49.3*, PfHsp90 yeast 2 -9.4, DENV2 CPE rescue 0.9 and S100A4 MyoIIA -1.5.
